Legend:
CCRF-CEM = assay: Growth inhibition of human CCRF-CEM cells after 48 hrs by SRB assay; assay type: functional
In short: (§1)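 NCI 60-cell-line screen. Cells grown in RPMI1640 with 5% fetal calf serum and 2 mM L-glutamine, with inoculum density set by cell line. Preincubated 24 h, then given compound in DMSO at 10^-4 to 10^-8 M (five 10-fold steps) for 48 h continuous exposure. Growth measured by SRB protein assay. GI50, TGI and LC50 reported as –log molar.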

HL-60(TB) = assay: Growth inhibition of human HL-60(TB) cells after 48 hrs by SRB assay; assay type: functional; details: HL-60, 48 h
In short: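 NCI 60-cell-line screen: cells grown in RPMI1640 with 5% fetal calf serum and 2 mM L-glutamine, preincubated 24 h, then exposed to compound in DMSO at five concentrations (10^-4 to 10^-8 M) for 48 h continuous exposure. Growth estimated by sulforhodamine B protein assay; reported as pGI50 (-log molar concentration inhibiting net cell growth by 50%).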

MOLT-4 = assay: Growth inhibition of human MOLT4 cells after 48 hrs by SRB assay; assay type: functional; details: MOLT-4, 48 h; in short: as §1
SR = assay: Growth inhibition of human SR cells after 48 hrs by SRB assay; assay type: functional; in short: as §1
EKVX = assay: Growth inhibition of human EKVX cells after 48 hrs by SRB assay; assay type: functional; in short: as §1
NCI-H460 [1] = assay: Growth inhibition of human NCI-H460 cells after 48 hrs by SRB assay; assay type: functional; details: NCI-H460, 48 h; in short: as §1
HCT-116 = assay: Growth inhibition of human HCT116 cells after 48 hrs by SRB assay; assay type: functional; details: HCT-116, 48 h; in short: as §1
HCT-15 = assay: Growth inhibition of human HCT15 cells after 48 hrs by SRB assay; assay type: functional; details: HCT-15, 48 h; in short: as §1
KM12 = assay: Growth inhibition of human KM12 cells after 48 hrs by SRB assay; assay type: functional; details: KM12, 48 h; in short: as §1
SW-620 = assay: Growth inhibition of human SW620 cells after 48 hrs by SRB assay; assay type: functional; details: SW-620, 48 h; in short: as §1
SF-268 = assay: Growth inhibition of human SF268 cells after 48 hrs by SRB assay; assay type: functional; details: SF-268, 48 h; in short: as §1
SF-539 = assay: Growth inhibition of human SF539 cells after 48 hrs by SRB assay; assay type: functional; details: SF-539, 48 h; in short: as §1
SNB-75 = assay: Growth inhibition of human SNB75 cells after 48 hrs by SRB assay; assay type: functional; details: SNB-75, 48 h; in short: as §1
U-251 = assay: Growth inhibition of human U251 cells after 48 hrs by SRB assay; assay type: functional; details: U-251, 48 h; in short: as §1
Malme-3M = assay: Growth inhibition of human MALME-3M cells after 48 hrs by SRB assay; assay type: functional; details: read-out: pTGI (converted); in short: as §1
SK-MEL-2 = assay: Growth inhibition of human SK-MEL-2 cells after 48 hrs by SRB assay; assay type: functional; details: SK-MEL-2, 48 h; in short: as §1
MDA-MB-435 = assay: Growth inhibition of human MDA-MB-435 cells after 48 hrs by SRB assay; assay type: functional; details: MDA-MB-435, 48 h; in short: as §1
SK-MEL-5 = assay: Growth inhibition of human SK-MEL-5 cells after 48 hrs by SRB assay; assay type: functional; details: SK-MEL-5, 48 h; in short: as §1
UACC-62 = assay: Growth inhibition of human UACC62 cells after 48 hrs by SRB assay; assay type: functional; details: UACC-62, 48 h; in short: as §1
OVCAR-4 = assay: Growth inhibition of human OVCAR4 cells after 48 hrs by SRB assay; assay type: functional; details: OVCAR-4, 48 h; in short: as §1
NCI/ADR-RES = assay: Growth inhibition of human NCI/ADR-RES cells after 48 hrs by SRB assay; assay type: functional; in short: as §1
SK-OV-3 = assay: Growth inhibition of human SKOV3 cells after 48 hrs by SRB assay; assay type: functional; details: SK-OV-3, 48 h; in short: as §1
786-0 = assay: Growth inhibition of human 786-0 cells after 48 hrs by SRB assay; assay type: functional; details: 786-0, 48 h; in short: as §1
A498 = assay: Growth inhibition of human A498 cells after 48 hrs by SRB assay; assay type: functional; details: A498, 48 h; in short: as §1
RXF 393 = assay: Growth inhibition of human RXF393 cells after 48 hrs by SRB assay; assay type: functional; details: RXF 393, 48 h; in short: as §1
TK-10 = assay: Growth inhibition of human TK10 cells after 48 hrs by SRB assay; assay type: functional; details: TK-10, 48 h; in short: as §1
UO-31 = assay: Growth inhibition of human UO31 cells after 48 hrs by SRB assay; assay type: functional; details: UO-31, 48 h; in short: as §1
PC-3 = assay: Growth inhibition of human PC3 cells after 48 hrs by SRB assay; assay type: functional; details: PC-3, 48 h; in short: as §1
DU-145 = assay: Growth inhibition of human DU145 cells after 48 hrs by SRB assay; assay type: functional; details: DU-145, 48 h; in short: as §1
MCF7 = assay: Growth inhibition of human MCF7 cells after 48 hrs by SRB assay; assay type: functional; details: MCF7, 48 h; in short: as §1
[2] = Growth inhibition of human Hs 578T cells after 48 hrs by SRB assay; assay type: functional; in short: as §1
BT-549 = assay: Growth inhibition of human BT549 cells after 48 hrs by SRB assay; assay type: functional; details: BT-549, 48 h; in short: as §1
MDA-MB-468 = assay: Growth inhibition of human MDA-MB-468 cells after 48 hrs by SRB assay; assay type: functional; details: MDA-MB-468, 48 h; in short: as §1
NCI-H460 [3] = assay: Cytotoxicity against human NCI-H460 cells after 72 hrs by SRB assay; assay type: functional, cell-based; details: NCI-H460, 72 h
In short: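 NCI-H460 (ATCC) cells seeded in 96-well plates in growth medium. Scalar drug concentrations added 24 h after plating, then 72 h exposure. Surviving cells stained with sulforhodamine B, OD read at 570 nm. IC50 (50% growth inhibition) fitted from dose–response curves. Mean ± SE of at least three independent experiments.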

Question: Which GI50 (CCRF-CEM) does the source give for COc1cc(C2=NN(C(C)=O)C(c3cc(OC)c(OC)c(OC)c3)C2)ccc1O (stereo not given) here?
Answer: 316 nM

Question: And the TGI (CCRF-CEM; read-out: pTGI (converted))?
Answer: 1000 nM

Question: What about the GI50 (HL-60(TB)) of the same molecule?
Answer: 158 nM

Question: And the TGI (HL-60(TB); read-out: pTGI (converted))?
Answer: 501 nM

Question: And the GI50 (MOLT-4)?
Answer: 398 nM

Question: And the TGI (MOLT-4; read-out: pTGI (converted))?
Answer: > 100000 nM

Question: What about the GI50 (SR) of the same molecule?
Answer: 50.1 nM

Question: What about the TGI (SR; read-out: pTGI (converted)) of the same molecule?
Answer: 501 nM

Question: What about the GI50 (EKVX) of the same molecule?
Answer: 794 nM

Question: And the TGI (EKVX; read-out: pTGI (converted))?
Answer: > 100000 nM

Question: And the GI50 (NCI-H460 [1])?
Answer: 398 nM

Question: And the TGI (NCI-H460 [1]; read-out: pTGI (converted))?
Answer: 15800 nM

Question: And the GI50 (HCT-116)?
Answer: 398 nM

Question: And the TGI (HCT-116; read-out: pTGI (converted))?
Answer: 50100 nM

Question: And the GI50 (HCT-15)?
Answer: 398 nM

Question: And the TGI (HCT-15; read-out: pTGI (converted))?
Answer: > 100000 nM

Question: What about the GI50 (KM12) of the same molecule?
Answer: 251 nM

Question: What about the TGI (KM12; read-out: pTGI (converted)) of the same molecule?
Answer: > 100000 nM

Question: And the GI50 (SW-620)?
Answer: 316 nM

Question: What about the TGI (SW-620; read-out: pTGI (converted)) of the same molecule?
Answer: > 100000 nM

Question: What about the GI50 (SF-268) of the same molecule?
Answer: 631 nM

Question: And the TGI (SF-268; read-out: pTGI (converted))?
Answer: > 100000 nM

Question: What about the GI50 (SF-539) of the same molecule?
Answer: 316 nM

Question: And the TGI (SF-539; read-out: pTGI (converted))?
Answer: 1000 nM

Question: And the GI50 (SNB-75)?
Answer: 251 nM

Question: What about the TGI (SNB-75; read-out: pTGI (converted)) of the same molecule?
Answer: > 100000 nM

Question: What about the GI50 (U-251) of the same molecule?
Answer: 398 nM

Question: What about the TGI (U-251; read-out: pTGI (converted)) of the same molecule?
Answer: > 100000 nM

Question: What about the TGI (Malme-3M) of the same molecule?
Answer: > 100000 nM

Question: What about the GI50 (SK-MEL-2) of the same molecule?
Answer: 501 nM

Question: What about the TGI (SK-MEL-2; read-out: pTGI (converted)) of the same molecule?
Answer: > 100000 nM

Question: What about the GI50 (MDA-MB-435) of the same molecule?
Answer: 50.1 nM

Question: What about the TGI (MDA-MB-435; read-out: pTGI (converted)) of the same molecule?
Answer: 200 nM

Question: What about the GI50 (SK-MEL-5) of the same molecule?
Answer: 63.1 nM

Question: And the TGI (SK-MEL-5; read-out: pTGI (converted))?
Answer: 501 nM

Question: And the GI50 (UACC-62)?
Answer: 316 nM

Question: And the TGI (UACC-62; read-out: pTGI (converted))?
Answer: > 100000 nM

Question: And the GI50 (OVCAR-4)?
Answer: 398 nM

Question: And the TGI (OVCAR-4; read-out: pTGI (converted))?
Answer: > 100000 nM

Question: What about the GI50 (NCI/ADR-RES) of the same molecule?
Answer: 251 nM

Question: What about the TGI (NCI/ADR-RES; read-out: pTGI (converted)) of the same molecule?
Answer: > 100000 nM

Question: And the GI50 (SK-OV-3)?
Answer: 316 nM

Question: What about the TGI (SK-OV-3; read-out: pTGI (converted)) of the same molecule?
Answer: > 100000 nM

Question: And the GI50 (786-0)?
Answer: 398 nM

Question: And the TGI (786-0; read-out: pTGI (converted))?
Answer: > 100000 nM

Question: What about the GI50 (A498) of the same molecule?
Answer: 251 nM

Question: What about the TGI (A498; read-out: pTGI (converted)) of the same molecule?
Answer: 3980 nM

Question: And the GI50 (RXF 393)?
Answer: 126 nM

Question: What about the GI50 (TK-10) of the same molecule?
Answer: 631 nM

Question: And the TGI (TK-10; read-out: pTGI (converted))?
Answer: > 100000 nM

Question: What about the GI50 (UO-31) of the same molecule?
Answer: 398 nM

Question: And the TGI (UO-31; read-out: pTGI (converted))?
Answer: > 100000 nM

Question: What about the GI50 (PC-3) of the same molecule?
Answer: 251 nM

Question: What about the TGI (PC-3; read-out: pTGI (converted)) of the same molecule?
Answer: > 100000 nM

Question: And the GI50 (DU-145)?
Answer: 316 nM

Question: What about the TGI (DU-145; read-out: pTGI (converted)) of the same molecule?
Answer: 12600 nM

Question: What about the GI50 (MCF7) of the same molecule?
Answer: 251 nM

Question: What about the TGI (MCF7; read-out: pTGI (converted)) of the same molecule?
Answer: > 100000 nM

Question: And the GI50 [2]?
Answer: 200 nM

Question: What about the TGI ([2]; read-out: pTGI (converted)) of the same molecule?
Answer: 631 nM

Question: And the GI50 (BT-549)?
Answer: 631 nM

Question: What about the TGI (BT-549; read-out: pTGI (converted)) of the same molecule?
Answer: > 100000 nM

Question: What about the GI50 (MDA-MB-468) of the same molecule?
Answer: 251 nM

Question: And the TGI (MDA-MB-468; read-out: pTGI (converted))?
Answer: 794 nM

Question: And the IC50 (NCI-H460 [3])?
Answer: 210 nM
